Substitutions are numbered along the chain they refer to. Values joined by “and” are separate entries in the source; they are usually repeats but may differ in a detail not shown here. Equal values may be shown once.
How the values were obtained:
Format in all cases: biochemical
Kir6.2ΔC26 334E channel = experiment: ATP inhibition of 334E channels, inside-out patch; details: read-out: Ki,ATP, Xenopus oocytes, without SUR, −80 mV
Kir6.2ΔC26 333K channel = experiment: ATP inhibition of 333K channels, inside-out patch; details: read-out: Ki,ATP, Xenopus oocytes, without SUR, n = 6
[1] = molecular target: T1, Kir6.2ΔC26 G334 (wild type) channel (Homo sapiens, UniProt Q14654); experiment: ATP inhibition of wild-type
T1 sequence (Q14654 1-364 limits assumed): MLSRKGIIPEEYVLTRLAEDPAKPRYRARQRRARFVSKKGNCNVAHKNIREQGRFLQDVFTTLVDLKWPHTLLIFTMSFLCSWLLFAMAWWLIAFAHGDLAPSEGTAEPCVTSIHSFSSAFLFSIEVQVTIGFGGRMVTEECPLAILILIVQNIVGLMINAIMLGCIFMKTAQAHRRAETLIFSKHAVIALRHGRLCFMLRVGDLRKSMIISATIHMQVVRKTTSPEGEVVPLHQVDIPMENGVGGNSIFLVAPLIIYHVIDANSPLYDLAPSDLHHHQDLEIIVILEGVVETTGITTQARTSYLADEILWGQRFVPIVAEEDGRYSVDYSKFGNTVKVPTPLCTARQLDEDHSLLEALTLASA

Kir6.2ΔC26 334A channel = experiment: ATP inhibition of 334A channels, inside-out patch; details: read-out: Ki,ATP, Xenopus oocytes, without SUR, −80 mV
Kir6.2ΔC26 334F channel = experiment: ATP inhibition of 334F channels, inside-out patch; details: read-out: Ki,ATP, Xenopus oocytes, without SUR, −80 mV
[2] = molecular target: wild-type SUR1/Kir6.2 channel (Homo sapiens, UniProt Q14654); details: 50 μM protamine
How it was run: (§1)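 Channels expressed in Xenopus oocytes: SUR1 plus Kir6.2 for line 1, Kir6.2ΔC26/G334R for line 2. Inside-out patches were held at −80 mV. Pipette contained (mM) 150 KCl, 10 NaCl, 1 CaCl2, 10 EGTA, 10 HEPES, pH 7.4. […] Signals filtered at 4 kHz, sampled at 20 kHz. Half-amplitude event detection, missed-event-corrected duration histogram fits, n = 5, mean ± SEM.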

[3] = molecular target: T2, Kir6.2/ΔC26/G334R channel (slow burst exit gating patches) (Homo sapiens, UniProt Q14654, G334R); details: 50 μM protamine
T2 sequence (Q14654 1-364 G334R limits assumed): T1 sequence (Q14654 1-364 limits assumed) with G334R
How it was run: as §1

Sequence of wild-type SUR1/Kir6.2 channel (Q14654 whole entry): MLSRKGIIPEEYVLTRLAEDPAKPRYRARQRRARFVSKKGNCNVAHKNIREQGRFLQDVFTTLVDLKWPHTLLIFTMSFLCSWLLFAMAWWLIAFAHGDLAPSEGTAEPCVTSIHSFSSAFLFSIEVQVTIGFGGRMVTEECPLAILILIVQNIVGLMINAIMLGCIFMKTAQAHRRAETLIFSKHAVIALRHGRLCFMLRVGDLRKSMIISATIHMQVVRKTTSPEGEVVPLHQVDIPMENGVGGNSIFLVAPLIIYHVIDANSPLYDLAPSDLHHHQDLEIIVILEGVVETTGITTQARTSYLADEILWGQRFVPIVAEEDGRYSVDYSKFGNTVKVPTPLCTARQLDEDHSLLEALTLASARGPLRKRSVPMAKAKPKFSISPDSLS
Sequence of wild-type SUR1/Kir6.2 channel (Q09428 whole entry partner): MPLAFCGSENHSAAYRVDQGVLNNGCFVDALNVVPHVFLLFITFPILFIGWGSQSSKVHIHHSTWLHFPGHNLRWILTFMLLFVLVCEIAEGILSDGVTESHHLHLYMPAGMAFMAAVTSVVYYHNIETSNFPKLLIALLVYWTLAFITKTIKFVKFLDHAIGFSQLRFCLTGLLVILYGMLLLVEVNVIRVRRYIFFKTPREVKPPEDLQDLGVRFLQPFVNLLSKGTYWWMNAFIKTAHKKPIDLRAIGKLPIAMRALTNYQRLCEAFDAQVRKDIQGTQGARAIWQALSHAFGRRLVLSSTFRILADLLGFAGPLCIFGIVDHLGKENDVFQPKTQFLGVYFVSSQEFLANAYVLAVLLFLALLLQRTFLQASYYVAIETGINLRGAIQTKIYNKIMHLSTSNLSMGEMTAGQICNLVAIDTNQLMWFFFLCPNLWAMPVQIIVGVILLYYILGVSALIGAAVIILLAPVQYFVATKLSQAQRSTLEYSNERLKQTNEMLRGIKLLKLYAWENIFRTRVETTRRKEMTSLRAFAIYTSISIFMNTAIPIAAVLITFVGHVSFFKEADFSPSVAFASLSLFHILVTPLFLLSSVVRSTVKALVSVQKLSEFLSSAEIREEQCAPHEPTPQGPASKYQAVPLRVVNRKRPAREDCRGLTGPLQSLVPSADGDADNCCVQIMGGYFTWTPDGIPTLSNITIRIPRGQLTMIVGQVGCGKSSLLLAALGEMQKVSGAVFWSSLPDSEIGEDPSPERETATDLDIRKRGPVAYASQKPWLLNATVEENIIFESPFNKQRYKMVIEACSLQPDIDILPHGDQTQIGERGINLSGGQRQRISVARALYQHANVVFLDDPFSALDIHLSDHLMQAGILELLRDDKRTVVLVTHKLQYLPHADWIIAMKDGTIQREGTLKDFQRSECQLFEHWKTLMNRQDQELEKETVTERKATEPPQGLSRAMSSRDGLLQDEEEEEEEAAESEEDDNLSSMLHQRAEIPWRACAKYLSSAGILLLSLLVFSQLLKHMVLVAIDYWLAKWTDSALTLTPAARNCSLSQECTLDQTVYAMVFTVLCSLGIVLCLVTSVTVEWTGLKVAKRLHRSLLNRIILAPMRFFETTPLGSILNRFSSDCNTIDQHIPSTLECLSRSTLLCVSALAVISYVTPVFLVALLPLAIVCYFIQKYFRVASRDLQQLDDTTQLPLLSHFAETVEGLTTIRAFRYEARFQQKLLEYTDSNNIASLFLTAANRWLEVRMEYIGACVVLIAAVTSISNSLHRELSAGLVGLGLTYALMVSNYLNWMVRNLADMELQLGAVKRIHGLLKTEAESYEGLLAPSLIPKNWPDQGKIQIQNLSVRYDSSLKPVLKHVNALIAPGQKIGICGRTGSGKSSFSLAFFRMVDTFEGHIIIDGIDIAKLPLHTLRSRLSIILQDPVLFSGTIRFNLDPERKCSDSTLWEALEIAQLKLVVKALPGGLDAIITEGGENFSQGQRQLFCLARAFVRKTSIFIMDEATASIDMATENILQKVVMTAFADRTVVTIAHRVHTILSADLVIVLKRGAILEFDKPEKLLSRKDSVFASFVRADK

Ki (Kir6.2ΔC26 334E channel) [µM]	Ki (Kir6.2ΔC26 333K channel) [µM]	inhibition of channel activity ([1]; 10 mM ATP)	slope factor αH of Hill fit of ATP inhibition ([1]; wild-type channel, αH free variable)	Ki (Kir6.2ΔC26 334A channel) [µM]	Ki (Kir6.2ΔC26 334F channel)	Molecule	mean open time after protamine ([2]; absence of ATP, before protamine 2.1 ± 0.2 ms) [ms]	mean burst time after protamine ([2]; absence of ATP, before protamine 48.0 ± 7.4 ms) [ms]	effect on gating from the burst ([2]; cytoplasmic face, all six patches)	mean open time after protamine ([3]; absence of ATP, n = 5, before protamine 1.9 ± 0.2 ms) [ms]	mean burst time after protamine ([3]; absence of ATP, n = 5, before protamine 80.3 ± 10.7 ms) [ms]	effect on slowed gating from the burst ([3]; all 12 patches)
5900 ± 20	2200 ± 300	complete inhibition	1.0 ± 0.1	2100 ± 50	3000 µM and 3100 µM	Nc1ncnc2c1ncn2[C@@H]1O[C@H](COP(=O)(O)OP(=O)([O-])OP(=O)([O-])O)[C@@H](O)[C@H]1O.[Mg+2] [ATP]	–	–	–	–	–	–
–	–	–	–	–	–	protamine	1.0 ± 0.2	2.6 ± 0.9	dramatically speeded gating from the burst	1.1 ± 0.2	2.6 ± 1.8	fully restore the fast gating from the burst
